Consider seven compounds from ChEMBL document CHEMBL1122788, “Quantitative relationships between alpha-adrenergic activity and binding affinity of alpha-adrenoceptor agonists and antagonists” (J Med Chem, 1984).

Assay [1] addresses T1, Adrenergic receptor alpha-1 (Rattus norvegicus, UniProt P15823+P23944+P43140).
T1 sequence (P15823 whole entry): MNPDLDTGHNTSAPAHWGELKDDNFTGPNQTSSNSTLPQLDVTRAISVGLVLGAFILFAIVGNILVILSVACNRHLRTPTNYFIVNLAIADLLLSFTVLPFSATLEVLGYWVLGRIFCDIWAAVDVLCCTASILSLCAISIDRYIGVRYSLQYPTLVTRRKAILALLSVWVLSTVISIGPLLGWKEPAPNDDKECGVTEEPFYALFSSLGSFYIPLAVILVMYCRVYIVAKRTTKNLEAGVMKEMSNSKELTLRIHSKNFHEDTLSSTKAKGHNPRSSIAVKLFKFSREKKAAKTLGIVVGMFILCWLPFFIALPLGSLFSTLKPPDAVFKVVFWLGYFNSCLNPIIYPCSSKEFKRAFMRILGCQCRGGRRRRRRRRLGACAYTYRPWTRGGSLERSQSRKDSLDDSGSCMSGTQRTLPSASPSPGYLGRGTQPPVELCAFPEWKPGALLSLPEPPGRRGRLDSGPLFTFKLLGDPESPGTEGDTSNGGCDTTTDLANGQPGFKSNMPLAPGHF
T1 sequence (P23944 whole entry): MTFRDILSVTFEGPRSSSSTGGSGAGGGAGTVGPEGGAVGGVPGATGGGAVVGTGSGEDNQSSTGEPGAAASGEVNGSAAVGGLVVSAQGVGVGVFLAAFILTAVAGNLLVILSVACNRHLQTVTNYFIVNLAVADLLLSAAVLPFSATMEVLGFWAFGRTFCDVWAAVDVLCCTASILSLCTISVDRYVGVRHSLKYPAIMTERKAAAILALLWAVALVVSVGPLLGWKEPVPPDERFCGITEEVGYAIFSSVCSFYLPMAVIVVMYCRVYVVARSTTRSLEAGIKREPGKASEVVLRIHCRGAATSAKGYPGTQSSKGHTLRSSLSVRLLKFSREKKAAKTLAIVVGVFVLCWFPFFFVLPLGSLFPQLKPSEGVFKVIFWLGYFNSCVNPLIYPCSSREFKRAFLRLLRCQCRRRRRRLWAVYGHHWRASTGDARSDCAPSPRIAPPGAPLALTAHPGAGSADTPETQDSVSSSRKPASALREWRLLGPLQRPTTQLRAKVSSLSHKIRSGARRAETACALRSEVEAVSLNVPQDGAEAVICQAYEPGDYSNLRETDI
T1 sequence (P43140 whole entry): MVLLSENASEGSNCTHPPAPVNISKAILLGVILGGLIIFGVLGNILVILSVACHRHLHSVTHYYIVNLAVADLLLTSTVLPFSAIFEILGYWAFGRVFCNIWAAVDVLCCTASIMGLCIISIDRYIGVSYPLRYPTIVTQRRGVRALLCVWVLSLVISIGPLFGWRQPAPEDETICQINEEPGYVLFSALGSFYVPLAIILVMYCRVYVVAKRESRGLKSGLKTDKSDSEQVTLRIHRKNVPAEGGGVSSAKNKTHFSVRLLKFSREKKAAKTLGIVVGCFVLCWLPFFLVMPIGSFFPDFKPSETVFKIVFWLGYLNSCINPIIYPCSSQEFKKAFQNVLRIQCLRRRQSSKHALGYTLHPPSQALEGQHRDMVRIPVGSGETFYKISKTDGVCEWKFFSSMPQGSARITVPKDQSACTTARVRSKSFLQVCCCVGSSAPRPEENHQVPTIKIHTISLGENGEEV
Description: Binding affinity against alpha-1 adrenergic receptor is the ability to inhibit the specific [3H]prazosin binding (0.2 nM) to rat isolated brain membranes by 50% was reported; 6.5*10e-5. The arrangement: species or system Membrane.

Assay [2] relates to Rattus norvegicus. In words: Hypertensive activity (increase in arterial pressure to 60 mmHg)) after i.v. administration to pithed rats.
The target of assay [3] is T2, Adrenergic receptor alpha-2 (Rattus norvegicus, UniProt P22086+P19328+P22909).
T2 sequence (P22086 whole entry): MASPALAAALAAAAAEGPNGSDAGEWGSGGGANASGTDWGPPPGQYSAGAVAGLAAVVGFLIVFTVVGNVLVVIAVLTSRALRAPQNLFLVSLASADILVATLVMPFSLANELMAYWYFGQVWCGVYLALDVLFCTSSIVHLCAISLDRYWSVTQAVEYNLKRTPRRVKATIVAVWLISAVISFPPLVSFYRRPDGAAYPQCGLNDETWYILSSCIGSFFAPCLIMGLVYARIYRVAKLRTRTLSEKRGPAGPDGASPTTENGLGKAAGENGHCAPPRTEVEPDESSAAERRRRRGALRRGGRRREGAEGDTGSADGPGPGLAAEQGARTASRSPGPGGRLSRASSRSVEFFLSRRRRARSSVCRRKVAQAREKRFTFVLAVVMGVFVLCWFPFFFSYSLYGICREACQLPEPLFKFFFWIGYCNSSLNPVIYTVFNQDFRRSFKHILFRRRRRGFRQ
T2 sequence (P19328 whole entry): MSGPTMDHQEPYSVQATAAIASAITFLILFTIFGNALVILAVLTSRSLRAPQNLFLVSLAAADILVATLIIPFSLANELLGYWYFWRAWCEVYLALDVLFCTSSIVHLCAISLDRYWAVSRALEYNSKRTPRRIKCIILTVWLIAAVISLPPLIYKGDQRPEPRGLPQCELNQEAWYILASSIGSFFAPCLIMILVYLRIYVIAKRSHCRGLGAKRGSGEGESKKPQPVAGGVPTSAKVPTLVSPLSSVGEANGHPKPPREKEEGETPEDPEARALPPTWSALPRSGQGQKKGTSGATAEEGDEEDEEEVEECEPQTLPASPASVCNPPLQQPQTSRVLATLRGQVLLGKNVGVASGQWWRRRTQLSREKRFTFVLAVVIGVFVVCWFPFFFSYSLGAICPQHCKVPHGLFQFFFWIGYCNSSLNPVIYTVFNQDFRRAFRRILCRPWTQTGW
T2 sequence (P22909 whole entry): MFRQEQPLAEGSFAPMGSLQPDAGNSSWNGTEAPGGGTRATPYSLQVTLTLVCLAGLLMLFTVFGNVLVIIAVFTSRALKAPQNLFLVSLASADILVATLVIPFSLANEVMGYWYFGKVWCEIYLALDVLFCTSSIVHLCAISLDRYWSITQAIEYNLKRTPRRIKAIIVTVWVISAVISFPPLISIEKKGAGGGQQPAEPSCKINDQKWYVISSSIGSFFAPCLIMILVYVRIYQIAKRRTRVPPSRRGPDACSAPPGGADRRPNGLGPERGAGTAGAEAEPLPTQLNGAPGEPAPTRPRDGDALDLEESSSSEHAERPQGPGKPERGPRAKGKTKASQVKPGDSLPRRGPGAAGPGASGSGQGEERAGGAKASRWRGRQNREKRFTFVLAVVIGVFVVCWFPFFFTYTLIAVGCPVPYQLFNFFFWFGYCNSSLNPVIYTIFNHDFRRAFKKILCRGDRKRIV
Description: Binding affinity against Alpha-2 adrenergic receptor is the ability to inhibit the specific [3H]-clonidine binding (0.4 nM) to rat isolated brain membranes by 50% was reported; 1*10e-6. Format: tissue-based, Membrane. Put shortly: (§1)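 Whole rat brain (minus cerebellum) from male Wistar rats (200–250 g), homogenized in ice-cold 50 mM Tris-HCl pH 7.7 and washed twice at 50000g. […] Bound ligand was collected by rapid filtration and counted. IC50 was derived by log-probit analysis.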

Assay [4] deals with Rattus norvegicus. In words: Hypotensive activity (25% decrease in arterial pressure) after i.v. administration to anesthetized normotensive rats.
Assay [5] deals with T2, Adrenergic receptor alpha-2. Description: Binding affinity against Alpha-2 adrenergic receptor is the ability to inhibit the specific [3H]clonidine binding (0.4 nM) to rat isolated brain membranes by 50% was reported; 2.5*10e-9. Format: tissue-based, Membrane.
Assay [6] deals with T1, Adrenergic receptor alpha-1. In words: Binding affinity against alpha-1 adrenergic receptor is the ability to inhibit the specific [3H]prazosin binding (0.2 nM) to rat isolated brain membranes by 50% was reported; 6.6*10e-7. Format: tissue-based, Membrane. In short, it runs like this: (§2)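 Brain membranes were prepared from male Wistar rats (200–250 g, cerebellum removed) in ice-cold 50 mmol/L Tris-HCl, pH 7.7, with two 50000g spins, and used at 1 mg/mL protein (Lowry). […] Bound label was collected by vacuum filtration and counted. IC50 came from log probit analysis.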

The target in assay [7] is T2, Adrenergic receptor alpha-2. In words: Inhibition of specific [3H]clonidine binding (0.4 nM) to rat brain membranes alpha2 adrenoceptor. Format: cell membranes, Membrane.
Assay [8] has the same target. Description: Antagonist activity against B-HT 933-induced alpha-2-adrenoceptor-mediated vasoconstriction in pithed normotensive rats. Format: functional.
The target in assay [9] is T1, Adrenergic receptor alpha-1. In words: Binding affinity against alpha-1 adrenergic receptor is the ability to inhibit the specific [3H]prazosin binding (0.2 nM) to rat isolated brain membranes by 50% was reported; 1.6*10e-6. Format: tissue-based, Membrane. In short, it runs like this:
as §2

The target in assay [10] is T2, Adrenergic receptor alpha-2. In words: Binding affinity against Alpha-2 adrenergic receptor is the ability to inhibit the specific [3H]clonidine binding (0.4 nM) to rat isolated brain membranes by 50% was reported; 3.0*10e-8. Format: tissue-based, Membrane.
The target is the same in assay [11]. In words: Inhibition of specific [3H]-clonidine binding (0.4 nM) to rat brain membranes alpha-2 adrenoceptor; 2.8*10e-7. Format: cell membranes, Membrane.
For assay [12], the target named is Adrenergic receptor alpha-2 (Homo sapiens) (UniProt P08913+P18825+P18089). The settings on record: Oryctolagus cuniculus.
Assay [13] addresses T1, Adrenergic receptor alpha-1. In words: Binding affinity against alpha-1 adrenergic receptor is the ability to inhibit the specific [3H]prazosin binding (0.2 nM) to rat isolated brain membranes by 50% was reported; 6.1*10e-5. Format: tissue-based, Membrane.
Assay [14] addresses T2, Adrenergic receptor alpha-2. Description: Binding affinity against Alpha-2 adrenergic receptor is the ability to inhibit the specific [3H]clonidine binding (0.4 nM) to rat isolated brain membranes by 50% was reported; 1.4*10e-7. Format: tissue-based, Membrane. In short, it runs like this:
as §1

For assay [15], the target named is T1, Adrenergic receptor alpha-1. Description: Binding affinity against alpha-1 adrenergic receptor is the ability to inhibit the specific [3H]prazosin binding (0.2 nM) to rat isolated brain membranes by 50% was reported; 5.8*10e-7. Format: tissue-based, Membrane. In short, it runs like this: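 Whole rat brain (minus cerebellum) from male Wistar rats (200–250 g), homogenized in ice-cold 50 mM Tris-HCl pH 7.7 and washed twice at 50000g. […] Bound ligand was collected by filtration and counted. IC50 was derived by log-probit analysis.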

For `Cn1cc2c(NC3=NCCN3)cccc2n1` [INDANIDINE], the results for the IC50 in assay [1] and in assay [3] were 65000 nM and 1000 nM, respectively. For the same compound, the pC60 with Rattus norvegicus [2] is listed as -0.24 uM kg-1.

With `CC(Oc1c(Cl)cccc1Cl)C1=NCCN1` (stereo not drawn) [LOFEXIDINE], in the assay with Rattus norvegicus [2], the pC60 amounted to 1.99 uM kg-1. For the same compound, the pC25 in the assay with Rattus norvegicus [4] turned out to be 2.09 uM kg-1. For the same compound, the IC50 is 2.5 nM in assay [5] and 660 nM in [6].

`c1ccc2c(c1)OCC(CN1CCCCC1)O2` (stereo not drawn) [PIPEROXAN] came in with an IC50 in [7] of 140 nM. The compound also showed a pA2 in [8] of 6.23.

Regarding `c1ccc2c(c1)CCCC2C1=NCCN1` (stereo not drawn) [TETRAHYDROZOLINE], the IC50 was 1600 nM in [9] and 30 nM in [10]. In the assay with Rattus norvegicus [2], this compound registered a pC60 of 0.9 uM kg-1. Moreover, the pC25 in the assay with Rattus norvegicus [4] was -0.16 uM kg-1.

Take `c1ccc(CC2=NCCN2)cc1` [TOLAZOLINE]: the IC50 in assay [11] came out at 280 nM. The compound also displayed a pC30 in assay [12] of 6.15. The same compound displayed a pA2 in assay [8] of 5.82.

On to `Cc1cccc(C)c1NC1=NCCCS1` [XYLAZINE], for which the results for the IC50 in assay [13] and in assay [14] were 61000 nM and 140 nM, respectively. Further, in the assay on Rattus norvegicus [2], the pC60 is on record as -0.02 uM kg-1. In the assay with Rattus norvegicus [4], this compound gave a pC25 of 0.62 uM kg-1.

The compound `Cc1cc(C(C)(C)C)cc(C)c1CC1=NCCN1` [XYLOMETAZOLINE] returned an IC50 in assay [15] of 580 nM. Moreover, the pC60 with Rattus norvegicus [2] is recorded as 1.12 uM kg-1. In the assay with Rattus norvegicus [4], the pC25 is on record as 0.26 uM kg-1.

As usually defined, the IC50 is the concentration at which inhibition is half-maximal. Read a low IC50 as greater potency. A word on the pA2: it is a measure of antagonist potency on a negative log scale. The low end stands for a weaker antagonist, the high end for a more potent antagonist.
